# Calls of active or inactive are those of the source. No cut-off for these calls is given here.
# Columns and labels:
# [1] = tested on: Candida albicans; experiment: Antimicrobial activity against fluconazole-resistant Candida albicans ATCC 14503 after 16 to 18 hrs by microbroth dilution assay; type: functional
# How it was run: (§1)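 Broth microdilution susceptibility testing, adapted with minor changes from a published method, incubated at 37 °C for 16–18 h; read-out is the minimum inhibitory concentration. C. krusei and C. glabrata strains came from the University of Texas Medical Center. C. albicans UCD FR1 was raised in-house by repeated passage through Sabouraud medium containing inhibitory fluconazole concentrations.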
# [2] = tested on: Candida albicans; experiment: Antimicrobial activity against Candida albicans UCD FRI after 16 to 18 hrs by microbroth dilution assay; type: functional; how it was run: as §1
# [3] = organism: Oryctolagus cuniculus; experiment: Inhibition of IP3-sensitive Ca2+ channel activity in endoplasmic reticulum of rabbit cerebellum assessed as Ca2+ release; type: tissue-based
# [4] = tested on: Pichia kudriavzevii; experiment: Antimicrobial activity against Candida krusei after 16 to 18 hrs by microbroth dilution assay; type: functional; how it was run: as §1
# [5] = tested on: Nakaseomyces glabratus; experiment: Antimicrobial activity against Candida glabrata after 16 to 18 hrs by microbroth dilution assay; type: functional; how it was run: as §1
# [6] = tested on: Pichia kudriavzevii; experiment: Antimicrobial activity against Candida krusei up to 300 ug/disk by disk diffusion method; type: functional, organism-based
# How it was run: (§2)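 Disk diffusion antifungal test, up to 300 μg/disk, read as a zone of inhibition. C. glabrata and C. krusei were clinical strains from the University of Texas Medical Center. C. albicans UCD FR1 was raised in-house by repeated passage through Sabouraud medium containing inhibitory concentrations of fluconazole.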
# [7] = tested on: Candida albicans; experiment: Antimicrobial activity against fluconazole-resistant Candida albicans ATCC 14503 up to 300 ug/disk by disk diffusion method; type: functional, organism-based
# [8] = tested on: Nakaseomyces glabratus; experiment: Antimicrobial activity against Candida glabrata up to 300 ug/disk by disk diffusion method; type: functional, organism-based; how it was run: as §2
# [9] = tested on: Candida albicans; experiment: Antimicrobial activity against Candida albicans UCD FRI up to 300 ug/disk by disk diffusion method; type: functional, organism-based; how it was run: as §2
Compound,MIC [1] [µg/mL],MIC [2] [µg/mL],ED50 [3] [nM],MIC [4] [µg/mL],MIC [5] [µg/mL],Activity [6],Activity [7],Activity [8],Activity [9]
C1CCC[C@H]2CCCN3CC[C@@H](CCCCCC[C@@H]4CCCN5CC[C@@H](CC1)O[C@@H]45)O[C@@H]23,100,100,300,30,30,,,,
O[C@H]1C[C@H]2CCCCCC[C@@H]3CCN4CCC[C@@H](CCCCCC[C@@H]5CCN(C1)[C@H]2O5)[C@@H]4O3,,,6400,,,inactive,inactive,inactive,inactive
O[C@]12CCCCCC[C@@H]3CCN4CCC[C@H](CCCCCC[C@@H]5CCN(CCC1)[C@H]2O5)[C@@H]4O3 [(+)-DEMETHYLXESTOSPONGIN B],100,30,,30,30,,,,
OC(Cn1cncn1)(Cn1cncn1)c1ccc(F)cc1F [FLUCONAZOLE],1,100,,100,100,,,,
O[C@]12CCCCCC[C@@H]3CCN4CCC[C@@H](CCCCCC[C@@H]5CCN(CCC1)[C@H]2O5)[C@@H]4O3,100,100,800,100,100,,,,
C[C@@H]1[C@H](O)[C@@H](C)/C=C/C=C/C=C/C=C/C=C/C=C/C=C/[C@H](O[C@@H]2O[C@H](C)[C@@H](O)[C@H](N)[C@@H]2O)C[C@@H]2O[C@](O)(C[C@@H](O)C[C@@H](O)[C@H](O)CC[C@@H](O)C[C@@H](O)CC(=O)O[C@H]1C)C[C@H](O)[C@H]2C(=O)O [AMPHOTERICIN B],0.3,1,,,1,,,,
C1CCC[C@@H]2CCCN3CC[C@@H](CCCCCC[C@@H]4CCCN5CC[C@@H](CC1)O[C@@H]45)O[C@@H]23,100,100,,100,100,,,,

# — ChEMBL document CHEMBL1159327, “(+)-7S-Hydroxyxestospongin A from the marine sponge Xestospongia sp. and absolute configuration of (+)-xestospongin D” (2002)
